High-throughput results from PubChem.
HTR1A agonist: agonists of human 5-HT1a serotonin receptor; CHO 5-HT1a Ga15 NFAT-bla reporter, FRET ratio; 0% basal, 100% maximal reference agonist; activation, % at 10 µM; 0.56% of 65,000 active;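 active = activation above the screen-wide mean activation plus 3 SD, cut at about 19% in these data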;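 note: 0% = DMSO wells and 100% = 5-CT at EC100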
S1P3 agonist: agonists of human S1P3 receptor; AID 373; Q99500; activation, % at 4.5 µM; S1P3 NFAT-BLA reporter cells, agonism, FRET ratio; relative to 1 µM S1P, basal subtracted; 0.1% of 60,000 active;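 active = activation above the screen-wide mean plus 3 SD, cut at about 4.5% in these data, passing the limit was not always enough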
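Assay system: stable CHO line with human S1P3, Gα16, NFAT-BLA reporter; Detection: FRET β-lactamase substrate fluorescence, excitation 405 nm, 460/535 nm emission ratio, background-subtracted; Read-out: percent activation versus median 1 µM S1P response, basal-subtracted, per plate; Incubation: cells plated overnight, compound 4 h 37 °C, substrate 2 h RT.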
5HT1E antag: antagonists of human 5-HT1E serotonin receptor | P28566 | inhibition, % at 6 µM | CHO 5-HT1E Ga15 NFAT-bla reporter, FRET, antagonist | 0.99% of 65,000 active;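 active = inhibition above a set limit, the mean inhibition across every tested compound plus 3 SD, cut at about 29% in these data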;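 note: signal is the 460 over 535 nm emission ratio of beta-lactamase substrate; 0% = agonist plus DMSO wells and 100% = wells without agonist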
S1P1 ag-PAM: agonists and agonism potentiators of human S1P1 receptor; P21453; S1P1 CRE-bla cells, forskolin, beta-lactamase FRET, potentiator mode; S1P1 agonist co-added at EC20, 2 nM; 100% = saturating reference agonist, 0% = basal; activation, % at 9.5 µM; 0.57% of 56,000 active; AID 449;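 active = activation above a cutoff set at the mean activation of all tested compounds plus 3 SD, cut at about 54% in these data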;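 note: forskolin at 4 µM as EC80 and the EC20 agonist is SEW2871; 100% = SEW2871 at its EC100 plus forskolin at EC80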
Target sequence (P21453 whole entry, looked up): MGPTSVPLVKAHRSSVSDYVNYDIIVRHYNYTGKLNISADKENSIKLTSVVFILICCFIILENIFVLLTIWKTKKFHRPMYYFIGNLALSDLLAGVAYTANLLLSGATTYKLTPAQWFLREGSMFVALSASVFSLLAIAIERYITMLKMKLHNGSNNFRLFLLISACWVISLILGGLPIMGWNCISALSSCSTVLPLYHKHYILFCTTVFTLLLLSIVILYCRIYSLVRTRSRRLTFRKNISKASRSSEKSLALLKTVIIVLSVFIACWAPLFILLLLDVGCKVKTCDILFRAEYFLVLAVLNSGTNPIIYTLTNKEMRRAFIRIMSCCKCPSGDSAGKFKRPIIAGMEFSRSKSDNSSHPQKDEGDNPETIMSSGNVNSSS
5HT1E ag: agonists of human 5-HT1E serotonin receptor | AID 574 | P28566 | 0.69% of 65,000 active | activation, % at 6 µM | CHO 5-HT1E Ga15 NFAT-bla reporter, FRET; 0% DMSO wells, 100% control agonist wells;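 active = activation above a set limit, the screen-wide mean activation plus 3 SD, cut at about 8.5% in these data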;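 note: 100% = positive control agonist at 1 µM giving full maximal response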
5HT1a antag: antagonists of human 5-HT1a serotonin receptor; CHO 5-HT1a Ga15 NFAT-bla reporter, antagonist mode; inhibition, % at 10 µM; P08908; 0.68% of 62,000 active;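 active = inhibition above the mean of all tested compounds plus 3 SD, cut at about 43% in these data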;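 note: receptor stimulated by 5-CT agonist at 100 nM near EC80; beta-lactamase reporter measured by ratiometric fluorescence of a cleavable substrate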
Active calls of the source: *; . = not tested or not shown. An excerpt weighted towards active compounds, which were near 3% of everything screened.

SMILES | HTR1A agonist | S1P3 agonist | 5HT1E antag | S1P1 ag-PAM | 5HT1E ag | 5HT1a antag
CCN(CC)c1ccc2cc(C(=O)Nc3ccccn3)c(=O)oc2c1 | 57* | -1 | -32 | -1 | 6 | .
CCOC(=O)N1CCN(CC(O)COc2c(OC)cccc2OC)CC1 (centres undefined) | 168* | 1 | -7 | -6 | 0 | -10
COC(=O)c1sc2ccccc2c1N | -2 | 0 | -3 | -26 | 0 | 10
O=C(CN(CCc1ccccc1)C(=O)CN1C(=O)COc2ccccc21)NCc1ccco1 | -1 | -1 | -3 | -10 | 0 | -2
Oc1c(I)cc(Cl)c2cccnc12 | -2 | -1 | -15 | -22 | 2 | .
COc1ccccc1N/C(N)=N/c1nc(CSc2ccc(C)cc2)cc(=O)[nH]1 | 1 | -1 | 16 | 59* | 0 | 24
COc1cccc(-c2cn3nc(C)c(C)nc3n2)c1 | -3 | 0 | -9 | -3 | 1 | -10
S=c1[nH]nc(COc2ccc3c(c2)OCO3)n1-c1ccccc1 | -3 | 0 | -3 | -6 | 28* | 8
O=C(NCCCN1CCN(c2cccc(Cl)c2)CC1)C1CCC(=O)N1Cc1ccccc1Cl (centres undefined) | 7 | 0 | -5 | -9 | 14* | 37
CCOc1ccc(C2=Nn3c(nnc3-c3cccnc3)SC2)cc1 | -1 | 0 | -21 | -14 | 0 | .
CCOC(=O)C1=C(C)N=C2SC(C)C(=O)N2C1c1ccc(OCC)c(OCC)c1 (centres undefined) | 1 | 1 | 7 | 1 | 0 | 2
COC(=O)c1ccc(-n2c(C)cc(/C=N/n3cnnc3)c2C)cc1 | -2 | -2 | 2 | 18 | 19* | 2
Cc1ccccc1Cn1nc(C)c(NC(=O)c2noc3c2CC(C(C)(C)C)CC3)c1C (centres undefined) | 4 | -1 | 0 | 7 | 1 | -10
OCCCc1nc2n(n1)C(c1ccccc1)C=C(c1ccccc1)N2 (centres undefined) | -2 | 0 | 30* | -7 | 0 | 0
CC(C)Cn1c(=O)c(C(=O)Nc2ccccc2S(N)(=O)=O)c(O)c2ccccc21 | -2 | -2 | -3 | 120* | 0 | -26
CCc1nnc(NC(=O)CSc2nnc(CNc3ccc(Cl)cc3)o2)s1 | -3 | -1 | 5 | 1 | 0 | 2
Cc1c(C(=O)OCCOC(C)C)[nH]c2c1C(=O)CC(c1ccco1)C2 (centres undefined) | -3 | -2 | 81* | -12 | -1 | 63*
CCCCCOC(=O)Cn1c(SCC(=O)Nc2ccccc2)nc2c1c(=O)[nH]c(=O)n2C | -1 | 1 | 2 | -1 | 9.7* | -7
OC(COc1ccccc1Cl)CN1CCN(CC(O)COc2ccccc2Cl)CC1 (centres undefined) | 5 | -1 | 8 | -17 | 0 | 58*
O=C(Cc1cccs1)N(Cc1ccco1)C1(C(=O)NC2CCCC2)CCCCC1 | -3 | . | 1 | . | 0 | 63*
COc1ccc(S(=O)(=O)N2CCCCC2)cc1C(C)C | 0 | 0 | 5 | 13 | 34* | 10
CC(C)n1c(=N)c(C(=O)NCCc2ccccc2)cc2c(=O)n3ccccc3nc21 | 52* | 6.3* | -13 | -245 | 13* | -69
COC(=O)c1[nH]c2c(c1C)C(=O)CC(c1ccccc1)C2 (centres undefined) | -1 | -1 | 68* | -26 | -2 | 55*
CCOC(=O)N1CCN(S(=O)(=O)c2ccc(F)c(C(=O)Nc3cccc(C)c3C)c2)CC1 | 0 | 2 | -6 | -2 | 0 | -6
O=C(CN1C(=O)CC(c2ccccc2)=Nc2ccccc21)NCc1ccco1 | -2 | -1 | 31* | 14 | -1 | 24
SMILES | HTR1A agonist | S1P3 agonist | 5HT1E antag | S1P1 ag-PAM | 5HT1E ag | 5HT1a antag
O=C(Oc1ccc2[nH]cc(CCN3C(=O)c4ccccc4C3=O)c2c1)c1ccco1 | -1 | -1 | -7 | -19 | 38* | -12
Cc1cc(C(=O)OCC(=O)N2c3ccccc3CC2C)c(C)o1 (centres undefined) | 2 | 0 | -20 | 18 | 0 | -16
Cc1ccccc1-c1nc(CN2CCCC(C(=O)NCc3cccnc3)C2)c(C)o1 (centres undefined) | -2 | 0 | -6 | -15 | 2 | -1
COc1ccc(-n2c(Cc3cccn3C)nnc2SCC(=O)Nc2ccc(C(C)=O)cc2)cc1 | 0 | 0 | -7 | -39 | 0 | 1
O=C(Nc1ccccc1)N1CC=C(c2ccccc2)CC1 | -2 | 1 | 0 | . | 0 | 13
O=S1(=O)C=C(Sc2nnc(-c3ccccc3)o2)c2ccccc21 | -5 | 0 | 106* | 107* | -2 | 104*
COc1ccc(CC(=O)Nc2ccc3c(c2)OCO3)cc1S(=O)(=O)N1CCOCC1 | -3 | 0 | -6 | 5 | 0 | 11
CCCc1nc2oc3c(NCCOCCO)ncnc3c2c2c1COC(C)(C)C2 | 1 | -1 | 30* | 6 | -1 | 7
Cc1ccc(C)c(N2CCN(c3cc(C)nc4nnnn34)CC2)c1 | -3 | 0 | 5 | -17 | 0 | -16
CCOC(=O)c1cc2sc(C)cc2n1C(C)C(=O)OCC (centres undefined) | -1 | -1 | 0 | 19 | 0 | 9
O=C(CSc1nnc(-c2c[nH]c3ccccc23)o1)N(Cc1ccccc1)c1ccc(F)cc1 | 1 | 5 | -10 | 107* | 0 | 24
FC(F)(F)c1cccc(N2CCN(Cc3cccnc3)CC2)c1 | 0 | -1 | -3 | -8 | 4 | -2
CCOC(=O)CN(C(=O)CSc1nnc(-c2cccc(OC)c2)o1)c1ccc(F)cc1 | 0 | 0 | 2 | 82* | 0 | -10
OCCN1CCN(c2ncnc3c2sc2nc(N4CCOCC4)c4c(c23)CCC4)CC1 | 1 | . | 16 | . | 2 | -19
CCCCCOc1ccc(NC(=O)CCCC(=O)O)cc1 | -3 | 0 | 0 | -13 | -1 | -19
CN(C)/C=N/c1c(C#N)nnn1Cc1ccccc1 | 1 | 0 | 0 | 16 | 0 | 13
CNC(=O)CN(C1CCCCC1)S(=O)(=O)c1ccc(F)cc1 | 42* | 0 | -3 | -5 | 1 | 4
COc1ccccc1/C=C/CN1CCOCC1 | -1 | -1 | -4 | . | 1 | -9
Cc1c(C(=O)N2CCCC2)oc2c1-c1[nH]ncc1CC2 | 0 | -1 | -2 | -16 | 1 | -19
C=CCc1ccccc1OCC(O)CN(C(C)C)C(C)C (centres undefined) | -2 | 0 | -1 | -12 | 19* | 13
CCN(CC)C(=O)C1CCN(S(=O)(=O)c2ccc3oc4ccccc4c3c2)CC1 | 0 | -2 | 6 | 84* | 1 | 8
COc1ccc(-c2nc(N)ncc2Oc2ccccc2Br)c(O)c1 | 0 | -1 | 28 | 1 | -1 | 44*
